Results published in ChEMBL document CHEMBL5058577, “EUbOPEN Chemogenomics Library 2 (Multiplex)” (2022).

Tested on: U2OS
Assay: Multiplex assay against U2OS
Type: toxicity, cell-based
Conditions: human
Procedure, shortened: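 Values for tubulin, mitochondrial-mass and membrane-permeability phenotypes are per cents of cells with healthy nuclei. These cells were identified by CellPathfinder machine-learning gating of live cells that had been stained at seeding with Hoechst33342, BioTracker Green Microtubule Cytoskeleton Dye, MitoTracker Red and Annexin V Alexa Fluor 680 and imaged on a CQ1 microscope at 37°C and 5% CO2 after compound addition. The gating first set Hoechst high-intensity objects apart from normal cells, then split normal cells into healthy, pyknosed or fragmented nuclei, and pyknosed cells into mitotic or apoptotic.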

[1] = 12 h, 1 µM, compound concentration 1 uM, replicate 1
[2] = 12 h, 1 µM, compound concentration 1 uM, replicate 2
[3] = 12 h, 10 µM, compound concentration 10 uM, replicate 1
[4] = 12 h, 10 µM, compound concentration 10 uM, replicate 2
[5] = 24 h, 1 µM, compound concentration 1 uM, replicate 1
[6] = 24 h, 1 µM, compound concentration 1 uM, replicate 2
[7] = 24 h, 10 µM, compound concentration 10 uM, replicate 1
[8] = 24 h, 10 µM, compound concentration 10 uM, replicate 2
[9] = 48 h, 1 µM, compound concentration 1 uM, replicate 1
[10] = 48 h, 1 µM, compound concentration 1 uM, replicate 2
[11] = 48 h, 10 µM, compound concentration 10 uM, replicate 1
[12] = 48 h, 10 µM, compound concentration 10 uM, replicate 2

COc1cc2nc(N3CCN(C(=O)c4ccco4)CC3)nc(N)c2cc1OC.Cl [PRAZOSIN HYDROCHLORIDE]
Population Apoptotic (%) [1]: 88%
Population Fragmented Nuclei (%) [1]: 21%
Population Healthy Nuclei (%) [1]: 70%
Population Hoechst High Intensity Objects (%) [1]: 2%
Population Membrane Permeable-Phenotype (%) [1]: 4%
Population Mitochondria Different-Phenotype (%) [1]: 2%
Population Mitotic Cells (%) [1]: 11%
Population Normal (%) [1]: 97%
Population Pyknosed Nuclei (%) [1]: 7%
Population Tubulin-Different-Phenotype (%) [1]: 1%
Total Cell Count [1]: 235
Population Apoptotic (%) [2]: 94%
Population Fragmented Nuclei (%) [2]: 18%
Population Healthy Nuclei (%) [2]: 69%
Population Hoechst High Intensity Objects (%) [2]: 1%
Population Membrane Permeable-Phenotype (%) [2]: 5%
Population Mitochondria Different-Phenotype (%) [2]: 7%
Population Mitotic Cells (%) [2]: 5%
Population Normal (%) [2]: 98%
Population Pyknosed Nuclei (%) [2]: 12%
Population Tubulin-Different-Phenotype (%) [2]: 8%
Total Cell Count [2]: 159
Population Apoptotic (%) [3]: 86%
Population Fragmented Nuclei (%) [3]: 25%
Population Healthy Nuclei (%) [3]: 67%
Population Hoechst High Intensity Objects (%) [3]: 3%
Population Membrane Permeable-Phenotype (%) [3]: 12%
Population Mitochondria Different-Phenotype (%) [3]: 2%
Population Mitotic Cells (%) [3]: 13%
Population Normal (%) [3]: 96%
Population Pyknosed Nuclei (%) [3]: 7%
Population Tubulin-Different-Phenotype (%) [3]: 6%
Total Cell Count [3]: 216
Population Apoptotic (%) [4]: 72%
Population Fragmented Nuclei (%) [4]: 15%
Population Healthy Nuclei (%) [4]: 74%
Population Hoechst High Intensity Objects (%) [4]: 0%
Population Membrane Permeable-Phenotype (%) [4]: 4%
Population Mitochondria Different-Phenotype (%) [4]: 5%
Population Mitotic Cells (%) [4]: 27%
Population Normal (%) [4]: 99%
Population Pyknosed Nuclei (%) [4]: 9%
Population Tubulin-Different-Phenotype (%) [4]: 7%
Total Cell Count [4]: 114
Population Apoptotic (%) [5]: 95%
Population Fragmented Nuclei (%) [5]: 22%
Population Healthy Nuclei (%) [5]: 69%
Population Hoechst High Intensity Objects (%) [5]: 1%
Population Membrane Permeable-Phenotype (%) [5]: 8%
Population Mitochondria Different-Phenotype (%) [5]: 2%
Population Mitotic Cells (%) [5]: 4%
Population Normal (%) [5]: 98%
Population Pyknosed Nuclei (%) [5]: 7%
Population Tubulin-Different-Phenotype (%) [5]: 4%
Total Cell Count [5]: 273
Population Apoptotic (%) [6]: 100%
Population Fragmented Nuclei (%) [6]: 15%
Population Healthy Nuclei (%) [6]: 74%
Population Hoechst High Intensity Objects (%) [6]: 0%
Population Membrane Permeable-Phenotype (%) [6]: 10%
Population Mitochondria Different-Phenotype (%) [6]: 5%
Population Mitotic Cells (%) [6]: 0%
Population Normal (%) [6]: 100%
Population Pyknosed Nuclei (%) [6]: 10%
Population Tubulin-Different-Phenotype (%) [6]: 9%
Total Cell Count [6]: 188
Population Apoptotic (%) [7]: 78%
Population Fragmented Nuclei (%) [7]: 23%
Population Healthy Nuclei (%) [7]: 68%
Population Hoechst High Intensity Objects (%) [7]: 2%
Population Membrane Permeable-Phenotype (%) [7]: 8%
Population Mitochondria Different-Phenotype (%) [7]: 6%
Population Mitotic Cells (%) [7]: 21%
Population Normal (%) [7]: 97%
Population Pyknosed Nuclei (%) [7]: 7%
Population Tubulin-Different-Phenotype (%) [7]: 6%
Total Cell Count [7]: 244
Population Apoptotic (%) [8]: 85%
Population Fragmented Nuclei (%) [8]: 13%
Population Healthy Nuclei (%) [8]: 71%
Population Hoechst High Intensity Objects (%) [8]: 1%
Population Membrane Permeable-Phenotype (%) [8]: 7%
Population Mitochondria Different-Phenotype (%) [8]: 5%
Population Mitotic Cells (%) [8]: 14%
Population Normal (%) [8]: 98%
Population Pyknosed Nuclei (%) [8]: 15%
Population Tubulin-Different-Phenotype (%) [8]: 4%
Total Cell Count [8]: 138
Population Apoptotic (%) [9]: 94%
Population Fragmented Nuclei (%) [9]: 16%
Population Healthy Nuclei (%) [9]: 74%
Population Hoechst High Intensity Objects (%) [9]: 2%
Population Membrane Permeable-Phenotype (%) [9]: 6%
Population Mitochondria Different-Phenotype (%) [9]: 2%
Population Mitotic Cells (%) [9]: 5%
Population Normal (%) [9]: 97%
Population Pyknosed Nuclei (%) [9]: 9%
Population Tubulin-Different-Phenotype (%) [9]: 2%
Total Cell Count [9]: 388
Population Apoptotic (%) [10]: 100%
Population Fragmented Nuclei (%) [10]: 15%
Population Healthy Nuclei (%) [10]: 77%
Population Hoechst High Intensity Objects (%) [10]: 1%
Population Membrane Permeable-Phenotype (%) [10]: 7%
Population Mitochondria Different-Phenotype (%) [10]: 7%
Population Mitotic Cells (%) [10]: 0%
Population Normal (%) [10]: 98%
Population Pyknosed Nuclei (%) [10]: 7%
Population Tubulin-Different-Phenotype (%) [10]: 5%
Total Cell Count [10]: 266
Population Apoptotic (%) [11]: 96%
Population Fragmented Nuclei (%) [11]: 20%
Population Healthy Nuclei (%) [11]: 71%
Population Hoechst High Intensity Objects (%) [11]: 1%
Population Membrane Permeable-Phenotype (%) [11]: 5%
Population Mitochondria Different-Phenotype (%) [11]: 2%
Population Mitotic Cells (%) [11]: 3%
Population Normal (%) [11]: 98%
Population Pyknosed Nuclei (%) [11]: 8%
Population Tubulin-Different-Phenotype (%) [11]: 3%
Total Cell Count [11]: 341
Population Apoptotic (%) [12]: 94%
Population Fragmented Nuclei (%) [12]: 15%
Population Healthy Nuclei (%) [12]: 76%
Population Hoechst High Intensity Objects (%) [12]: 2%
Population Mitochondria Different-Phenotype (%) [12]: 6%
Population Mitotic Cells (%) [12]: 5%
Population Normal (%) [12]: 97%
Total Cell Count [12]: 208
